Laboratory results published in ChEMBL document CHEMBL1159017, “Akuammine and dihydroakuammine, two indolomonoterpene alkaloids displaying affinity for opioid receptors” (J Nat Prod, 1992).

Experiments:
[1] = Displacement of [3H]U69593 from kappa opioid receptor in guinea pig cerebellum membrane; type: cell membranes, Cavia porcellus
Summary of the method: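 Guinea pig cerebellum homogenate incubated with 1.5 nM [3H]-U 69593 for 60 min at 20°. Rapid filtration, then beta-scintillation counting. Specific binding defined with 10^-5 M U50488H (>70%). IC50, the molar concentration giving half-maximal displacement, derived from displacement curves.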

[2] = target: Mu-type opioid receptor (Rattus norvegicus, UniProt P33535); experiment: Displacement of [3H]DAMGO from mu opioid receptor in rat central nervous system membrane; type: tissue-based
Summary of the method: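 Rat CNS membranes incubated with 1 nM [3H]-DAGO for 60 min at 20°. Bound and free radioligand separated by rapid filtration, then beta-scintillation counting. Specific binding defined with 10^-5 M unlabelled DAGO (>70%). IC50 (molar concentration giving half-maximal displacement) calculated from displacement curves.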

[3] = target: Delta-type opioid receptor (Rattus norvegicus, UniProt P33533); experiment: Displacement of [3H]pCl-DPDP from delta opioid receptor in rat central nervous system membrane; type: tissue-based
Summary of the method: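 Rat CNS membranes incubated with 1 nM [3H]-pCl-DPDP-enkephalin for 270 min at 20°. Bound and free ligand separated by rapid filtration; radioactivity counted by beta scintillation. Nonspecific binding set with 10^-5 M unlabelled DPDP-enkephalin (specific >70%). IC50 (half-maximal displacement, molar) obtained from displacement curves.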

Sequence of Delta-type opioid receptor (P33533 whole entry): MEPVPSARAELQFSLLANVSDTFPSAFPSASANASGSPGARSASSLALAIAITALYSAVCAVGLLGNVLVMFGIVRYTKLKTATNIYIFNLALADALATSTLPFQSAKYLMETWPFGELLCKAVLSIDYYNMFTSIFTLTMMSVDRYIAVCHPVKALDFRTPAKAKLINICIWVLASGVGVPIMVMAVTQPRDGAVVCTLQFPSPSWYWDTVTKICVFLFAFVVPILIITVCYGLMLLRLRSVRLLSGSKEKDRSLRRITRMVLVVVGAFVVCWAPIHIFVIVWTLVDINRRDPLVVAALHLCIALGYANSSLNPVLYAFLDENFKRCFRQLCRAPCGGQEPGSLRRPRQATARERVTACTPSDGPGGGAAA
Sequence of Mu-type opioid receptor (P33535 whole entry): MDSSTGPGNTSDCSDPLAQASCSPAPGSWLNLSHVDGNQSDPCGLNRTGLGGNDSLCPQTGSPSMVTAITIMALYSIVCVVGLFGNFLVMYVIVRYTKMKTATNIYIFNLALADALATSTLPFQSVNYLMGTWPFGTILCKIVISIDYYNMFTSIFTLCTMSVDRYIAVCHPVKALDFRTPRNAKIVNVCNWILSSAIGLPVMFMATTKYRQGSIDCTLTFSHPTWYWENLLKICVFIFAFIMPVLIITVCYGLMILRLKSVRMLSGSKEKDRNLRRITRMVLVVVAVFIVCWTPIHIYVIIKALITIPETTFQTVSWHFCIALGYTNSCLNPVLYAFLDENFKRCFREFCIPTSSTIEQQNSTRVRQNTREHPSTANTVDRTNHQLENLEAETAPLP

| Structure (SMILES) | IC50 [1] | IC50 [2] | IC50 [3] |
| --- | --- | --- | --- |
| CN1CC[C@@]2(C)c3cc(O)ccc3N(C)[C@@H]12 | 0.3 µM | 0.3 µM | 10 µM |
| C/C=C1/CN2CC[C@@]34c5cc(O)ccc5N(C)[C@]35OC[C@@]4(C(=O)OC)[C@@H]1C[C@H]25 [AKUAMMINE] | 4 µM | – | 20 µM |
| C/C=C1/CN2CC[C@@]34c5cc(O)ccc5N(C)[C@@]23CC[C@H]1[C@@]4(CO)C(=O)OC [DIHYDROAKUAMMINE] | 20 µM | 6 µM | > 100 µM |
